{"source": "ChEMBL document CHEMBL1157184", "about": "“Hymenoic acid, a novel specific inhibitor of human DNA polymerase lambda from a fungus of Hymenochaetaceae sp” (Bioorg Med Chem, 2008)", "key": {"[1]": {"biological_target": "T1, DNA polymerase eta (Homo sapiens) (UniProt Q9Y253)", "T1 sequence (whole entry)": "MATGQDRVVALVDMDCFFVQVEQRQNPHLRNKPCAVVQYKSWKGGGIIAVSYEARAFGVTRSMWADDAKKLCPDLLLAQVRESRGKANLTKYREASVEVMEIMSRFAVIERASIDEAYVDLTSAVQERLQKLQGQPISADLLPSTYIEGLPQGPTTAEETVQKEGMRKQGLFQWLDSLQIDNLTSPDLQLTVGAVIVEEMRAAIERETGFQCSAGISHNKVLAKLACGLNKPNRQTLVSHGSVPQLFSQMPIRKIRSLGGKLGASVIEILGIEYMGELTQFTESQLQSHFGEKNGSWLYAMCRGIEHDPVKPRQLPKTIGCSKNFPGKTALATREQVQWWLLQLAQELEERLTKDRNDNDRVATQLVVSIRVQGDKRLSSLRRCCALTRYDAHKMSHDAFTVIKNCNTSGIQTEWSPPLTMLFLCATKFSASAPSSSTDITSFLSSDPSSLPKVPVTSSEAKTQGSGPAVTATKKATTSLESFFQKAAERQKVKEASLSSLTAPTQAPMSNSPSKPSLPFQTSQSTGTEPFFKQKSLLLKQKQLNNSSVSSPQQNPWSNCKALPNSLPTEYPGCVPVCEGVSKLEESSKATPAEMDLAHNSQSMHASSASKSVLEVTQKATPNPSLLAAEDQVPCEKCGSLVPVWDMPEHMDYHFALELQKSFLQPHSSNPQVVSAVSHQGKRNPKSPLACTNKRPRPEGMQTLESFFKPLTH", "test": "Inhibition of human DNA polymerase eta at 200 uM", "outline": "(§1)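 Compound dissolved in DMSO and sonicated 30 s, then held with each polymerase (final 0.05 U) in 50 mM Tris-HCl pH 7.5, 1 mM DTT, 50% glycerol, 0.1 mM EDTA at 0 °C for 10 min. Reaction with poly(dA)/oligo(dT)12-18 and dTTP ran 60 min at 37 °C (Taq at 74 °C). Activity relative to no-compound control; means ± SEM, four independent experiments.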"}, "[2]": {"biological_target": "T2, DNA polymerase kappa (Homo sapiens) (UniProt Q9UBT6)", "T2 sequence (whole entry)": "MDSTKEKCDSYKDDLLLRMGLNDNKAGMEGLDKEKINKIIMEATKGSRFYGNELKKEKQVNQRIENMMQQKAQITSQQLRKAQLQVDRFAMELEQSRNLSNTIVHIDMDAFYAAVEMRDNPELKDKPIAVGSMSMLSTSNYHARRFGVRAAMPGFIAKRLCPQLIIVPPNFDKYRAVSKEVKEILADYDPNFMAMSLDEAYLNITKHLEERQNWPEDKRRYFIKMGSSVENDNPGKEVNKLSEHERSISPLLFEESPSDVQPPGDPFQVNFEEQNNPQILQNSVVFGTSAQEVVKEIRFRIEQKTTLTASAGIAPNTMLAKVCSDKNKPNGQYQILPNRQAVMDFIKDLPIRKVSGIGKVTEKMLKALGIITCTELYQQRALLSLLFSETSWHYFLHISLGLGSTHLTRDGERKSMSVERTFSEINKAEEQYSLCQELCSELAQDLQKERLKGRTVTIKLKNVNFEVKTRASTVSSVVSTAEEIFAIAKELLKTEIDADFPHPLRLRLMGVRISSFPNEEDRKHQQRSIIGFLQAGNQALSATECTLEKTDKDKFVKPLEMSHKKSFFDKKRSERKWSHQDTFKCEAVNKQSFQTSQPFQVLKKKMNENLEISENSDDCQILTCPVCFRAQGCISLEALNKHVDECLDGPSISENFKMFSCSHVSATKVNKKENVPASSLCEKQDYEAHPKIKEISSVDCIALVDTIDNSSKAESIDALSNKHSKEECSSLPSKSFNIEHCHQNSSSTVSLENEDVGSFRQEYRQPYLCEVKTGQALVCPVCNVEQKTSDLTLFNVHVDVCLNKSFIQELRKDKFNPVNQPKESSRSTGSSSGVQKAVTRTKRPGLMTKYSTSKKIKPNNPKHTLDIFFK", "test": "Inhibition of human DNA polymerase kappa at 200 uM", "outline": "as §1"}, "[3]": {"species": "Homo sapiens", "test": "Inhibition of human topoisomerase type 2 at 200 uM", "outline": "(§2)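 Each enzyme (0.05 U) was incubated with 200 μM compound. Activity was expressed as a percentage of the activity without compound (100%). Means ± SEM of four independent experiments.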"}, "[4]": {"species": "Homo sapiens", "test": "Inhibition of human topoisomerase type 1 at 200 uM", "outline": "as §2"}, "[5]": {"biological_target": "T3, DNA polymerase lambda (Homo sapiens) (UniProt Q9UGP5)", "T3 sequence (whole entry)": "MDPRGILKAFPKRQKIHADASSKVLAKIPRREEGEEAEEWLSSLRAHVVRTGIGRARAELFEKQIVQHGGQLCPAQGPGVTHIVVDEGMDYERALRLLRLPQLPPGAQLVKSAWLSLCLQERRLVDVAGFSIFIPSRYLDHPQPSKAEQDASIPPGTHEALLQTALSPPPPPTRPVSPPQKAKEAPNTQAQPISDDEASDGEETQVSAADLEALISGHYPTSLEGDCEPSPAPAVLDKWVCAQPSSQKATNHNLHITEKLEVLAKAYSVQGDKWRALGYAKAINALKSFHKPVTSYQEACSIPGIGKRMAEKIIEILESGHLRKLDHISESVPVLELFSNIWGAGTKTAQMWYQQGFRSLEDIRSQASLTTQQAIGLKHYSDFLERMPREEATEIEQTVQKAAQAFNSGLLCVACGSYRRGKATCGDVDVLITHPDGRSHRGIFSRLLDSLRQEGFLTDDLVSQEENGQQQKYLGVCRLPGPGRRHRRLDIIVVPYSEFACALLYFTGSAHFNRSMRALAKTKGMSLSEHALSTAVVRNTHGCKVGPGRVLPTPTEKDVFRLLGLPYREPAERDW", "test": "Inhibition of human DNA polymerase lambda at 200 uM", "outline": "as §1"}}, "note": "Calls of active or inactive are those of the source. The calls are words filed in the database; no cut-off is given here."}
{"compound": "C/C(=C\\CC[C@H](C)C(=O)O)[C@H]1CC[C@H](C(=O)O)CC1", "values": [{"measurement": "Activity", "setting": "[1]", "value": "inactive"}, {"measurement": "Activity", "setting": "[2]", "value": "inactive"}, {"measurement": "Activity", "setting": "[3]", "value": "inactive"}, {"measurement": "Activity", "setting": "[4]", "value": "inactive"}, {"measurement": "Activity", "setting": "[5]", "value": "Active"}]}
